Results published in ChEMBL document CHEMBL4229360, “Antimalarial agents against both sexual and asexual parasites stages: structure-activity relationships and biological studies of the Malaria Box compound 1-[5-(4-bromo-2-chlorophenyl)furan-2-yl]-N-[(piperidin-4-yl)methyl]methanamine (MMV019918) and analogues” (Eur J Med Chem, 2018).
The source made the active and inactive calls. The calls are words filed in the database; no cut-off is given here.

Assays:
Plasmodium falciparum [1] = experiment: Antiplasmodial activity against asexual blood stage Plasmodium falciparum NF54 after 72 hrs by SYBR green-based fluorometric analysis; format: functional, organism-based; settings: NF54, 72 h
Summary of the method: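 Asexual NF54 seeded at 0.83% parasitaemia, 1.5% haematocrit, in RPMI1640 with 10% human serum. Serial dilutions, final DMSO 0.1%. Incubated 72 h at 37 °C under 3% O2, 4% CO2, then read by SYBR Green fluorescence.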

[2] = Cardiotoxicity in Langendorff perfused Wistar rat heart assessed as cycle length interval time at 0.1 uM by electrocardiography (reference value: 217.15 to 242.23 milliseconds); format: toxicity, tissue-based
[3] = Cardiotoxicity in Langendorff perfused Wistar rat heart assessed as PQ interval time at 3 uM by electrocardiography (reference value: 41.13 to 42.63 milliseconds); format: toxicity, tissue-based
[4] = target: T1, Phosphoethanolamine N-methyltransferase (Plasmodium falciparum, UniProt Q8IDQ9); experiment: Inhibition of plasmodium falciparum phosphoethanolamine N-methyltransferase expressed in Escherichia coli using phosphoethanolamine as substrate and [methyl-14C] SAM by radiochemical assay
T1 sequence (Q8IDQ9 whole entry): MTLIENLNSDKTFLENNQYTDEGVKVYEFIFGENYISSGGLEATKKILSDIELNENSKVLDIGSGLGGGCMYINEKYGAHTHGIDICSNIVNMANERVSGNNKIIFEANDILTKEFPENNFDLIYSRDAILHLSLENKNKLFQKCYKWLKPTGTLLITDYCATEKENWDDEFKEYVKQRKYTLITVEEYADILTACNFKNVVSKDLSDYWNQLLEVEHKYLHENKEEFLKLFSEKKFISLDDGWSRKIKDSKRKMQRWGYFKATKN
Summary of the method: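 Recombinant PfPMT purified from E. coli, 2 μg per 100 μL reaction. Buffer 0.1 M HEPES-KOH pH 8.0, 2 mM Na2EDTA, 10% glycerol, 5% DMSO, with 30 μM SAM (100 nCi [methyl-14C]SAM) and 55 μM phosphoethanolamine; radiochemical read-out.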

Plasmodium berghei [5] = experiment: (§1) Antimalarial activity against liver stage form of mCherry expressing Plasmodium berghei ANKA sporozoites infected in mouse primary hepatocytes assessed as reduction in parasite size at 0.0625 to 4 uM administered 2 hrs post infection and measured after 48 hrs post infection with medium change at 24 hrs post infection by fluorescent microscopic analysis; format: functional, organism-based
Summary of the method: (§2)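 Parasite number and size in unfixed cells by automated microscopy at 48 hpi. Detached cells collected at 65 hpi, counted by fluorescence microscopy, expressed as % of 48 h parasite number. n = 4; one-way ANOVA with Dunnett's test.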

[6] = Cardiotoxicity in Langendorff perfused Wistar rat heart assessed as frequency of heart rate at 0.1 uM by electrocardiography (reference value: 247.05 to 275.90 bpm); format: toxicity, tissue-based
[7] = Cardiotoxicity in Langendorff perfused Wistar rat heart assessed as frequency of heart rate at 10 uM by electrocardiography (reference value: 247.05 to 275.90 bpm); format: toxicity, tissue-based
[8] = Cardiotoxicity in Langendorff perfused Wistar rat heart assessed as QTc interval time at 0.1 uM by electrocardiography (reference value: 76.45 to 80.07 milliseconds); format: toxicity, tissue-based
[9] = Cardiotoxicity in Langendorff perfused Wistar rat heart assessed as cycle length interval time at 3 uM by electrocardiography (reference value: 217.15 to 242.23 milliseconds); format: toxicity, tissue-based
Plasmodium berghei [10] = experiment: as §1, with “inhibition of detached cell formation rate” for “reduction in parasite size”; format: functional, organism-based; summary of the method: as §2
[11] = Cardiotoxicity in Langendorff perfused Wistar rat heart assessed as QTc interval time at 3 uM by electrocardiography (reference value: 76.45 to 80.07 milliseconds); format: toxicity, tissue-based
Plasmodium falciparum [12] = experiment: Antiplasmodial activity against chloroquine-resistant Plasmodium falciparum W2 after 72 hrs by lactate dehydrogenase assay; format: functional, organism-based; settings: W2, 72 h
Summary of the method: (§3)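 Asynchronous blood-stage cultures at 1–1.5% parasitemia and 1% final hematocrit in human A+ RBCs, RPMI 1640 with 1% AlbuMax, hypoxanthine, HEPES and glutamine. Serial dilutions from DMSO stocks, final DMSO <1%. Incubated 72 h at 37 °C under 1% O₂/5% CO₂. IC50 is the mean of ≥3 experiments in duplicate.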

[13] = Cardiotoxicity in Langendorff perfused Wistar rat heart assessed as frequency of heart rate at 3 uM by electrocardiography (reference value: 247.05 to 275.90 bpm); format: toxicity, tissue-based
[14] = Cardiotoxicity in Langendorff perfused Wistar rat heart assessed as QRS interval time at 3 uM by electrocardiography (reference value: 13.31 to 14.35 milliseconds); format: toxicity, tissue-based
[15] = Cardiotoxicity in Langendorff perfused Wistar rat heart assessed as coronary perfusion pressure at 0.1 to 10 uM; format: toxicity, tissue-based
[16] = Cardiotoxicity in Langendorff perfused Wistar rat heart assessed as PQ interval time at 1 uM by electrocardiography (reference value: 41.13 to 42.63 milliseconds); format: toxicity, tissue-based
Plasmodium falciparum [17] = experiment: (§4) Antiplasmodial activity against gametocytes of Plasmodium falciparum NF54 infected in Anopheles mosquitoes assessed as decrease in infection prevalance measured at baseline infection intensity of 30 oocysts/midgut pre-treated with compound for 24 hrs before feeding and measured 8 days post infection by standard membrane feeding assay; format: functional, organism-based
Summary of the method: (§5)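 NF54-HGL luciferase-reporter gametocytes were pre-incubated with compound for 24 h, then membrane-fed to Anopheles mosquitoes. Infection was read by luminescence 8 d post-infection, with 24 mosquitoes analysed per feed and each feed done in duplicate. IC50 was derived for infection intensity and for prevalence at a baseline of 30 oocysts/midgut.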

Plasmodium falciparum [18] = experiment: as §4, with “intensity” for “prevalance”; format: functional, organism-based; summary of the method: as §5
Plasmodium falciparum [19] = experiment: Antiplasmodial activity against chloroquine-sensitive Plasmodium falciparum D10 after 72 hrs by lactate dehydrogenase assay; format: functional, organism-based; settings: D10, 72 h; summary of the method: as §3
[20] = Cardiotoxicity in Langendorff perfused Wistar rat heart assessed as frequency of heart rate at 1 uM by electrocardiography (reference value: 247.05 to 275.90 bpm); format: toxicity, tissue-based
[21] = Cardiotoxicity in Langendorff perfused Wistar rat heart assessed as QRS interval time at 1 uM by electrocardiography (reference value: 13.31 to 14.35 milliseconds); format: toxicity, tissue-based
[22] = Cardiotoxicity in Langendorff perfused Wistar rat heart assessed as cycle length interval time at 10 uM by electrocardiography (reference value: 217.15 to 242.23 milliseconds); format: toxicity, tissue-based
[23] = Cardiotoxicity in Langendorff perfused Wistar rat heart assessed as QRS interval time at 10 uM by electrocardiography (reference value: 13.31 to 14.35 milliseconds); format: toxicity, tissue-based
[24] = Cardiotoxicity in Langendorff perfused Wistar rat heart assessed as PQ interval time at 10 uM by electrocardiography (reference value: 41.13 to 42.63 milliseconds); format: toxicity, tissue-based
[25] = Cardiotoxicity in Langendorff perfused Wistar rat heart assessed as PQ interval time at 0.1 uM by electrocardiography (reference value: 41.13 to 42.63 milliseconds); format: toxicity, tissue-based
Plasmodium berghei [26] = experiment: as §1, with “load” for “size”; format: functional, organism-based; summary of the method: as §2
[27] = Cardiotoxicity in Langendorff perfused Wistar rat heart assessed as cycle length interval time at 1 uM by electrocardiography (reference value: 217.15 to 242.23 milliseconds); format: toxicity, tissue-based

Clc1ccc(-c2ccc(CNCC3CCNCC3)o2)c(-c2ccccc2)c1
IC50 (Plasmodium falciparum [1]): 670 nM | Time [2]: 218.32 ms | Time [3]: 45.47 ms | IC50 [4]: 44.3 µM | Activity (Plasmodium berghei [5]): inactive | Activity [6]: 276.19 bpm | Activity [7]: 259.41 bpm | Time [8]: 74.92 ms | Time [9]: 216.73 ms | Activity (Plasmodium berghei [10]): inactive | Time [11]: 78.56 ms | IC50 (Plasmodium falciparum [12]): 2400 nM | Activity [13]: 276.4 bpm | Time [14]: 14.65 ms | Activity [15]: Non-Toxic | Time [16]: 41.59 ms | IC50 (Plasmodium falciparum [17]): 830 nM | IC50 (Plasmodium falciparum [18]): 210 nM | IC50 (Plasmodium falciparum [19]): 880 nM | Activity [20]: 275.47 bpm | Time [21]: 13.7 ms | Time [22]: 232.2 ms | Time [23]: 17.91 ms | Time [24]: 65.08 ms | Time [25]: 41.24 ms | Activity (Plasmodium berghei [26]): inactive | Time [27]: 217.02 ms
